pEC50: −log10 of the molar value. Activity calls are given as the source filed them.
Tests used:
[1] = test system: Influenza A virus; test: Antiviral activity against oseltamivir/amantadine-resistant Influenza A virus (A/Puerto Rico/8/1934(H1N1)) infected in MDCK cells assessed as protection against virus-induced cytocidal effect after 48 hrs by CellTiter-Glo assay; type: functional, organism-based; settings: for pEC50: Influenza A virus, A/Puerto Rico/8/1934(H1N1), MDCK, 48 h, read-out: EC50
Method in brief: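 Cytocidal protection assay in MDCK cells. EC50 is the concentration (μM) protecting cells by 50% from the virus's cytocidal effect, given as mean ± SD from at least three independent tests.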

[2] = test system: Influenza A virus (A/Puerto Rico/8/1934(H1N1)); test: Inhibition of oseltamivir/amantadine-resistant Influenza A virus (A/Puerto Rico/8/1934(H1N1)) hemagglutinin-mediated hemolysis of chicken RBC preincubated with virus for 30 mins followed by RBC addition measured after 30 mins by microplate reader analysis
Method in brief: (§1)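 Erythrocyte-virus-compound mixture incubated at 37 °C for 30 min, then acidified to pH 5.2 with 0.15 M sodium acetate buffer to trigger HA-mediated hemolysis. OD540 of supernatants was measured. Hemolysis without compound is defined as 100%. Values are averages of two independent tests.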

[3] = test system: Influenza A virus; test: Antiviral activity against oseltamivir/amantadine-resistant Influenza A virus (A/Puerto Rico/8/1934(H1N1)) assessed as inhibition of viral infectivity in MDCK cells at 10 uM after 6 hrs by FITC conjugated anti-NP antibodies/DAPI staining-based confocal microscopic analysis; type: functional, organism-based
Method in brief: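 MDCK cells were infected at MOI = 1 in the presence of 10 μM compound for 6 h. Infected cells were stained with FITC-conjugated anti-NP antibody, with DAPI as nuclear stain, and imaged by confocal microscopy. Infected cells without compound served as control.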

[4] = test system: Influenza A virus (A/Puerto Rico/8/1934(H1N1)); test: Inhibition of oseltamivir/amantadine-resistant Influenza A virus (A/Puerto Rico/8/1934(H1N1)) hemagglutinin-mediated hemolysis of chicken RBC at 10 uM preincubated with virus for 30 mins followed by RBC addition measured after 30 mins by microplate reader analysis; method in brief: as §1

C[C@]1(C(=O)OCc2ccccc2)CCC[C@]2(C)c3cc(OC(=O)CCC(=O)O)ccc3CC[C@@H]12
pEC50 [1]: < 5.19

C=CC(=O)Oc1ccc2c(c1)[C@@]1(C)CCC[C@](C)(C(=O)OC)[C@@H]1CC2
pEC50 [1]: 6.19
inhibition [2]: Dose-dependent effect

COC(=O)[C@@]1(C)CCC[C@]2(C)c3cc(OC(=O)CCCBr)ccc3CC[C@@H]12
pEC50 [1]: 6.24

NC12CC3CC(CC(C3)C1)C2 [AMANTADINE]
pEC50 [1]: < 4.70

COC(=O)[C@@]1(C)CCC[C@]2(C)c3cc(OC(=O)CCBr)ccc3CC[C@@H]12
inhibition [3]: Active
pEC50 [1]: 6.68

CNC(=O)[C@@]1(C)CCC[C@]2(C)c3cc(O)ccc3CC[C@@H]12
pEC50 [1]: < 4.46

COC(=O)[C@@]1(C)CCC[C@]2(C)c3cc(OC(=O)CCCCCBr)ccc3CC[C@@H]12
pEC50 [1]: 6.72

COC(=O)[C@@]1(C)CCC[C@]2(C)c3cc(OC(C)=O)ccc3CC[C@@H]12
pEC50 [1]: 6.85

COC(=O)[C@@]1(C)CCC[C@]2(C)c3cc(OC(=O)C(C)C)ccc3CC[C@@H]12
pEC50 [1]: 6.49

CC(C)c1c(O)ccc2c1CC[C@H]1C(C)(C)CCC[C@]21C [TOTAROL]
inhibition [3]: Active
pEC50 [1]: 5.46

COC(=O)[C@@]1(C)CCC[C@]2(C)c3cc(OC)ccc3CC[C@@H]12
pEC50 [1]: 6.14

COC(=O)[C@@]1(C)CCC[C@]2(C)c3cc(OC(=O)CCCCBr)ccc3CC[C@@H]12
pEC50 [1]: 6.38

COC(=O)[C@@]1(C)CCC[C@]2(C)c3cc(OC(=O)C(C)F)ccc3CC[C@@H]12 (stereo not given in full)
pEC50 [1]: 6.82

COC(=O)[C@@]1(C)CCC[C@]2(C)c3cc(O)ccc3CC[C@@H]12
pEC50 [1]: 6.80

COC(=O)[C@@]1(C)CCC[C@]2(C)c3cc(OC(=O)C4CC4)ccc3CC[C@@H]12
pEC50 [1]: 6.82

C[C@]1(C(=O)OCc2ccccc2)CCC[C@]2(C)c3cc(OCCC(=O)O)ccc3CC[C@@H]12
EC50 ([1]; mdck): Not Active

C[C@]1(C(=O)O)CCC[C@]2(C)c3cc(O)ccc3CC[C@@H]12 [PODOCARIC ACID]
pEC50 [1]: 4.74

C[C@]1(C(=O)O)CCC[C@]2(C)c3cc(OC(=O)CCC(=O)O)ccc3CC[C@@H]12
pEC50 [1]: 4.73

CCOC(=O)C1=C[C@@H](OC(CC)CC)[C@H](NC(C)=O)[C@@H](N)C1 [OSELTAMIVIR]
inhibition [4]: inactive
pEC50 [1]: < 4.70

C=CC(=O)Oc1ccc2c(c1)[C@@]1(C)CCC[C@](C)(C(=O)NC)[C@@H]1CC2
pEC50 [1]: < 4.53

C=CC(=O)Oc1ccc2c(c1)[C@@]1(C)CCC[C@](C)(C(=O)OCc3ccccc3)[C@@H]1CC2
pEC50 [1]: 6.32

COC(=O)[C@@]1(C)CCC[C@]2(C)c3cc(OC(=O)CCCC(=O)O)ccc3CC[C@@H]12
pEC50 [1]: 6.43

COC(=O)[C@@]1(C)CCC[C@]2(C)c3cc(OC(=O)CCC(=O)O)ccc3CC[C@@H]12
pEC50 [1]: 6.74

COC(=O)[C@@]1(C)CCC[C@]2(C)c3cc(OC)ccc3C(=O)C[C@@H]12
pEC50 [1]: 5.44

COC(=O)[C@@]1(C)CCC[C@]2(C)c3cc(OCCC(=O)O)ccc3CC[C@@H]12
pEC50 [1]: < 4.60

C[C@]1(C(=O)OCc2ccccc2)CCC[C@]2(C)c3cc(O)ccc3CC[C@@H]12
pEC50 [1]: 5.80

— ChEMBL document CHEMBL3576824, “Phenolic diterpenoid derivatives as anti-influenza a virus agents” (ACS Med Chem Lett, 2015)
